KCC2 mod: modulators of human KCC2 chloride dependent transport; Q9H2X9; KCC2 cells, thallium flux FluoZin-2 fluorescence; B-score of Tl+ flux slope (higher = more flux/activation; lower = inhibition) at 10 µM; 2.2% of 190,000 active; AID 1456;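 active = thallium flux slope and its plate-corrected score both differing from the plate sample mean at a set confidence after two filtering rounds, in either direction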;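 note: slope of fluorescence scaled to starting intensity during 10 to 20 s after thallium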
Target sequence (Q9H2X9 whole entry, looked up): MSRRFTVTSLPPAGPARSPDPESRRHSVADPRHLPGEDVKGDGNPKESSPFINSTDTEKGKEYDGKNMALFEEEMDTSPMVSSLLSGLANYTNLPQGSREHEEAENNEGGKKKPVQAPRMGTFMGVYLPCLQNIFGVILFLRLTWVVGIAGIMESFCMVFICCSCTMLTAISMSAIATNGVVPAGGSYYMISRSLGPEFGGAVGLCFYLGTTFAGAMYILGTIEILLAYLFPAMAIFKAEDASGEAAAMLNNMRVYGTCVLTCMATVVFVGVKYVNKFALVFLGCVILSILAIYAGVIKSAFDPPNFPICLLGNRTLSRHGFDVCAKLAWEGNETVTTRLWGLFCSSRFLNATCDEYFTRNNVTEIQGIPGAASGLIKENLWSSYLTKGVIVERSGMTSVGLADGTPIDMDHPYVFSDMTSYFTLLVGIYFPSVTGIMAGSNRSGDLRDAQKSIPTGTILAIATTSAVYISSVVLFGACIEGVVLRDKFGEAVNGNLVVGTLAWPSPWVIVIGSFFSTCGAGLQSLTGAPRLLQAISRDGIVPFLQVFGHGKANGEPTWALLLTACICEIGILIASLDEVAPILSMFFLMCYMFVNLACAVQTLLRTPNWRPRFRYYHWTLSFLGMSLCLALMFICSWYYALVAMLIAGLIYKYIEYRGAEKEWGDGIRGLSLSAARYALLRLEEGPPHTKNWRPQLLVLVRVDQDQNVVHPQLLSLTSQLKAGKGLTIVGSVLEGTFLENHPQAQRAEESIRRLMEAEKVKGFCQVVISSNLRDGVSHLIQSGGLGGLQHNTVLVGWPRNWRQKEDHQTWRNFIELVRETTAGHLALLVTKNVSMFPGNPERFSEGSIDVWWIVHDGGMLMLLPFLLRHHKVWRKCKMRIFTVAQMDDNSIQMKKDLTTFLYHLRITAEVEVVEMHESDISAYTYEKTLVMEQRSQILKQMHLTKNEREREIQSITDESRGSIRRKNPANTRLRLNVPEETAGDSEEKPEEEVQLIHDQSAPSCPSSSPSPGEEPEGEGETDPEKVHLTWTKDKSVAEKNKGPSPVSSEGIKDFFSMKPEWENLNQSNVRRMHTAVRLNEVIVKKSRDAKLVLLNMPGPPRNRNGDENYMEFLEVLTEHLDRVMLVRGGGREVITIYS
HSV replic up: increases HSV replication in cells | HSV replication augmentation in cells, fold increase | maximum fold increase | 0.005% of 220,000 active | AID 1956; in the data active = maximum fold increase above about 1.5; inconclusive = no clear call, values can overlap the other calls; tested in PC3 cells
STAT1 activator: increases IFN-gamma driven STAT1 reporter signal. NIH 3T3 STAT1-luciferase reporter, luminescence; 100% = IFN-gamma alone, no compound. activation (% of control), % at 5.5 µM. 2.6% of 200,000 active. AID 932;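 active = activation above the screen-wide mean activation plus 3 SD, cut at about 130% in these data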;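 note: raw ratio to IFN-gamma control signal so 100% means no change and 0% no light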
STAT3 blocker: reduces IL-6 driven STAT3 reporter signal; 0.89% of 190,000 active; U3A cells, IL-6 STAT3-luciferase reporter, luminescence; host cell line lacks STAT1; inhibition, % at 5.5 µM;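 active = inhibition above the mean inhibition across all screened compounds plus 3 SD, cut at about 44% in these data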;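 note: 0% = DMSO only wells and 100% = 100 µM nifuroxazide control wells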
STAT3 act: activators of IL-6 induced STAT3 signaling | U3A cells, IL-6 STAT3-luciferase reporter, luminescence; 100% = signal with IL-6 EC80 alone | activation (% of control), % at 5.6 µM | 0.91% of 190,000 active | AID 871;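 active = activation above the screen-wide mean of compound activation plus 3 SD, cut at about 130% in these data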;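 note: 0% = background luminescence of wells with medium and substrate only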
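Test system: STAT3-luciferase reporter U3A cells; Detection: reporter luminescence signal; Times: 1 h compound pre-exposure, 6 h IL-6 stimulation, 37 °C; Benchmarks: IL-6-only high control; Also added: IL-6 stimulus at 33 ng/mL final.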
STAT1 blocker: reduces IFN-gamma driven STAT1 reporter signal. NIH 3T3 STAT1-luciferase reporter, luminescence. inhibition, % at 5.5 µM. 0.35% of 200,000 active;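 active = inhibition above a set limit, the mean inhibition across all tested compounds plus 3 SD, cut at about 34% in these data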;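 note: 0% = IFN-gamma with DMSO and 100% = IFN-gamma with 300 µM nifuroxazide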
KCC2 secondary: KCC2 (human) modulation, secondary assay; shares compounds with KCC2 mod; HEK293-KCC2, thallium flux, FluoZin2 fluorescence; active compounds read high; normalised thallium flux (F/F0 slope) at 10 µM; 15% of 3,700 active; AID 1713;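 active = thallium flux slope above the same plate's solvent-only control mean plus 3 SD; inconclusive = the two replicate wells disagree; inactive = no significant difference from solvent-only control wells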
KCC2 bumet counter: thallium flux persisting under bumetanide in KCC2 cells, counter-screen secondary assay; shares compounds with KCC2 mod; HEK293-KCC2 + bumetanide/ouabain, thallium flux FluoZin2; active compounds read high; normalized thallium flux at 10 µM; 49% of 3,700 active; AID 1714;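 active = thallium entry rate above the same plate's blocked-transporter control wells by more than 3 SD; inconclusive = the two repeat wells disagree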;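 note: raw slope of fluorescence over initial fluorescence between 10 and 20 s after thallium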
KCC2 secondary2: KCC2 (human) modulation, second secondary assay; normalized thallium flux at 10 µM; AID 1715; 23% of 3,700 active; HEK293-KCC2, thallium flux FluoZin2 fluorescence; actives lie on both sides; F/F0 rise rate, 10–20 s post-thallium; shares compounds with KCC2 mod;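 active = thallium flux slope more than 3 SD above or below the plate's solvent-only control mean, mostly below; inconclusive = the two repeat wells disagreed; inactive = no significant shift from solvent-only controls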;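 note: raw slope with 0.1% DMSO as baseline and bumetanide as block control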
HEK counter1: counter-screen for KCC2 modulators: effect in parental HEK293 cells; AID 1716; 46% of 3,700 active; thallium flux FluoZin2, ouabain; baseline-ratio fluorescence slope, 10–20 s after thallium; thallium flux rate (normalised fluorescence) at 10 µM; shares compounds with KCC2 mod;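 active = thallium flux rate significantly above the same plate's solvent-only control wells, beyond their mean plus 3 SD; inconclusive = the two replicate wells gave conflicting results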
KCC2 retest ouab: KCC2 (human) modulation, ouabain retest; shares compounds with KCC2 mod; HEK293-KCC2, thallium flux FluoZin2 fluorescence; bidirectional: low = inhibitor, high = activator; raw Tl+ flux slope (below DMSO = inhibition, above = activation) at 10 µM; 48% of 3,700 active;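 active = thallium flux slope beyond 3 SD from same-plate DMSO control mean in most replicates, usually higher, sometimes lower; inconclusive = repeat tests gave conflicting results; inactive = no significant difference from controls in most replicates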;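 note: slope of initial-normalized fluorescence between seconds 10 and 20 after thallium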
HEK counter2: parental HEK flux effect, counter-screen 2; thallium flux slope at 10 µM; 33% of 3,700 active; shares compounds with KCC2 mod; AID 1718; HEK293 parental, thallium flux FluoZin-2 fluorescence slope;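 active = thallium flux slope above the same plate's solvent-control mean plus 3 SD in both duplicate wells; inconclusive = duplicate wells that disagreed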;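 note: run without ouabain in cells lacking the KCC2 cotransporter; slope of fluorescence scaled to its starting value between 10 and 20 s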
The depositor's hits bear a star; i = inactive; ? = inconclusive; / = no result given. A selection: hits, their analogues and other compounds. The true share with any hit is near 5.5%.

SMILES	KCC2 mod	HSV replic up	STAT1 activator	STAT3 blocker	STAT3 act	STAT1 blocker	KCC2 secondary	KCC2 bumet counter	KCC2 secondary2	HEK counter1	KCC2 retest ouab	HEK counter2
CCOc1nc(-c2ccc(C)cc2)ccc1-c1noc(-c2cccnc2)n1	2.91*	i	99.0	1.5	100.6	0.8	0.00831	0.00464	0.0287	0.00755	0.0197	0.0104
CCc1c(C)sc(NC(=O)c2cc(C(C)C)on2)c1C#N	7.31*	i	118.2	17.6	91.4	-22.1	0.0115	0.0272*	0.0393	?	0.0307*	?
CCOC(=O)c1cc(C#N)c(N2CCN(C(=O)c3cccc(C(F)(F)F)c3)CC2)nc1C(F)(F)F	-0.547	i	/	/	/	/	/	/	/	/	/	/
CCOc1ccc(NC(=O)c2ccco2)cc1	1.57	i	105.9	26.5	80.7	-6.4	/	/	/	/	/	/
NC(=O)CSc1nc2ccc([N+](=O)[O-])cc2[nH]1	-0.47	i	98.2	11.7	97.0	-0.1	/	/	/	/	/	/
CN=c1scc(-c2ccc([N+](=O)[O-])cc2)n1/N=C/c1ccco1	0.192	i	119.4	29.8	80.1	-21.2	/	/	/	/	/	/
Cc1ccc(-c2csc(NC(=S)NC(=O)c3ccco3)n2)cc1	32.3*	i	100.5	11.8	89.2	-0.4	0.0157*	0.0469*	0.0319	0.0279*	0.0394*	0.0132*
CCc1nnc(NC(=O)CSc2nc3ccc(OC)cc3[nH]2)s1	-0.483	i	101.7	8.3	97.4	-3.2	/	/	/	/	/	/
Cc1ccn2cc(-c3ccc(Br)cc3)nc2c1	0.194	i	/	/	/	/	/	/	/	/	/	/
CCOc1ccc2nc3sc(C(=O)N4CCN(C)CC4)c(N)c3cc2c1	-0.958	i	110.5	17.7	92.2	-11.5	/	/	/	/	/	/
O=C(Nc1cccc(Cl)c1)ON=C1c2ccccc2-c2ccccc21	/	i	91.5	-4.9	110.9	9.5	/	/	/	/	/	/
CCCCNC(=O)CN1C(=O)NC2(CCCc3ccccc32)C1=O (centres undefined)	0.232	i	99.0	-1.1	103.7	1.1	/	/	/	/	/	/
Cc1cc(CNC(=O)CC2C(=O)NCCN2CC(C)(C)C)nn1C (centres undefined)	/	i	108.7	15.9	90.4	-11.6	/	/	/	/	/	/
Cc1ccc(Cl)cc1N1CCN(C(=O)Cc2csc(Nc3nc(=S)[nH]c4ccccc34)n2)CC1	18.8*	i	94.2	-19.5	118.7	4.6	0.0128*	0.0533*	?	0.0316*	0.0543*	0.014*
Cc1ncc(S(=O)(=O)C(C)(C)C)c(N)n1	0.858	i	/	/	/	/	/	/	/	/	/	/
CC(=O)Nc1ccc(S(=O)(=O)N(C)CC(=O)OCC(=O)N2CCc3ccccc32)cc1	-3.82*	/	102.2	20.1	87.4	-2.4	0.00673	0.00653	0.0285	?	0.0196*	?
S=c1[nH]cnc2scc(-c3ccc(Br)cc3)c12	48.1*	i	96.6	7.9	95.2	2.2	0.0548*	0.144*	?	?	0.0936*	0.0268*
O=S(=O)(NCc1csc(-c2cccs2)n1)c1ccc(Cl)cc1	-5.12*	i	/	/	/	/	?	?	0.019*	0.00502*	0.0102*	?
CC(=O)SCC(=O)N=c1sc2cc(F)ccc2n1C	/	i	103.0	11.8	90.2	0.1	0.00694	0.00592*	0.0299	?	0.0194	0.0115
O=C(CC(Cc1ccccc1)c1ccco1)NC1CCCCC1 (centres undefined)	/	i	99.3	-2.9	103.4	3.1	0.0106	0.00628	0.0277*	0.00765	0.0132*	0.0105
C(=N\Nc1ccccn1)/c1c[nH]c2ccccc12	-0.0414	i	/	/	/	/	/	/	/	/	/	/
COc1ccc(/C=C(\C#N)C(=O)NCc2cccnc2)cc1OC	0.348	i	103.6	-6.1	107.2	-5.8	/	/	/	/	/	/
CC(=O)N1CCc2ccc(S(=O)(=O)Nc3ccccc3Cl)cc21	0.418	i	83.9	7.2	99.8	16.8	/	/	/	/	/	/
Cn1c(-c2csc(-c3ccccc3)n2)n[nH]c1=S	5.23*	i	110.9	24.6	83.1	-15.6	0.00706	0.0207*	0.0333	0.0171*	0.0276*	0.0205*
CC(c1ccccc1)n1c(-c2ccncc2)n[nH]c1=S (centres undefined)	-0.611	i	101.0	2.1	100.5	-1.1	/	/	/	/	/	/
SMILES	KCC2 mod	HSV replic up	STAT1 activator	STAT3 blocker	STAT3 act	STAT1 blocker	KCC2 secondary	KCC2 bumet counter	KCC2 secondary2	HEK counter1	KCC2 retest ouab	HEK counter2
O=C(/C=C/c1ccccc1)NCCSCc1ccccc1Cl	-3.78*	i	99.3	15.3	92.2	0.8	0.00664	0.00478	0.0336	0.00736	0.0174*	0.0106
O=C(NC(=S)Nc1ccc(CN2CCCCC2)cc1)c1cc2ccccc2o1	13.4*	i	/	/	/	/	0.00669	0.017*	0.0503*	0.0309*	0.0333*	0.0324*
N#Cc1nc(-c2cccs2)oc1N1CCN(Cc2ccccc2)CC1	/	i	100.1	5.8	98.8	-0.1	0.0177	?	0.0228*	0.00711	0.0139	0.01
COc1ccc(S(=O)(=O)N2CCc3cc(OC)c(OC)cc3C2)cc1	0.851	i	/	/	/	/	/	/	/	/	/	/
O=C(CCCCCCC(=O)c1ccccc1)c1ccccc1	0.683	i	103.2	7.8	95.3	-5.2	/	/	/	/	/	/
O=C(NC(=S)Nc1nc(-c2cccc([N+](=O)[O-])c2)cs1)c1ccccc1Cl	4.8*	i	101.9	10.5	93.1	-2.6	0.00726	0.00793*	0.0305	0.0123*	0.0238*	0.0139*
Cc1ccc(C(C#N)c2ccc3c(C(F)(F)F)cc(C(F)(F)F)nc3n2)cc1 (centres undefined)	13.4*	i	98.8	13.6	91.7	1.3	0.0216*	0.0646*	?	0.0165*	0.0329*	0.0161*
CC1(CC(=O)N/N=C/c2cc([N+](=O)[O-])c(O)cc2O)OCCO1	-0.815	i	98.4	-5.1	105.3	0.2	/	/	/	/	/	/

Source: PubChem
